Data set [1] in a line: AUC in fat of CD-1 female mouse at 10 mg/kg, ip single dose by LC-MS/MS analysis. The following applies: CD-1, mouse.
Data set [2] in a line: Cmax in fat of CD-1 female mouse at 10 mg/kg, ip single dose by LC-MS/MS analysis. The following applies: CD-1, mouse.
Data set [3] is described as follows: AUC in lung of CD-1 female mouse at 10 mg/kg, ip single dose by LC-MS/MS analysis. The settings on record: CD-1, mouse.
Data set [4] can be described thus: Cmax in lung of CD-1 female mouse at 10 mg/kg, ip single dose by LC-MS/MS analysis. The settings on record: CD-1, mouse.
Data set [5] is described as follows: AUC in plasma of CD-1 female mouse at 10 mg/kg, ip single dose by LC-MS/MS analysis. The following applies: CD-1, mouse.
Data set [6] in a line: Cmax in plasma of CD-1 female mouse at 10 mg/kg, ip single dose by LC-MS/MS analysis. The settings on record: CD-1, mouse.
A short description of data set [7]: Drug level in tumor of nod-SCID mouse xenografted with human NCI-H2122 cells at 20 mg/kg, ip single dose and measured after 7 hrs by LC-MS/MS analysis. The settings on record: read-out: Drug uptake.
Data set [8] can be described thus: Drug metabolism in human NCI-H2122 cells assessed as (R)-4-(amino(phenyl)methyl)-N-(6-hydroxybenzo[d]thiazol-2-yl)-benzamide formation at 100 nM by LC-MS/MS analysis. It is filed as ADME, cell-based. The following applies: nci-h2122, 0.1 µM. The method, boiled down: (§1)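 H2122 and H1155 pLVX (empty vector) cells, 4000/well, adhered overnight. Then fresh medium with 100 nM prodrug, ±1 μM HET0016 (CYP4A/4F inhibitor), at 37 °C, 5% CO2. At varying times, cells and medium lysed and protein-precipitated with 2 volumes methanol/0.2% formic acid containing internal standard, then spun at 16,000g for 5 min. Parent and demethylated metabolite quantified by LC-MS/MS against standard curves in blank cell lysates.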

The nature of data set [9]: Half life in human NCI-H2122 cells at 100 nM by LC-MS/MS analysis. In kind it is ADME, cell-based. Summed up: as §1
Data set [10] in a line: Half life in human NCI-H1155 cells at 100 nM by LC-MS/MS analysis. It is filed as ADME, cell-based. The method, boiled down:
as §1

The nature of data set [11]: Half life in human NCI-H2122 cells at 100 nM in presence of CYP4F inhibitor HET0016 by LC-MS/MS analysis. The settings on record: with HET0016 (CYP4F inhibitor), concentration not stated. In kind it is ADME, cell-based. The method, boiled down: as §1
Data set [12] can be described thus: Drug metabolism in human NCI-H1155 cells assessed as (R)-4-(amino(phenyl)methyl)-N-(6-hydroxybenzo[d]thiazol-2-yl)-benzamide formation at 100 nM by LC-MS/MS analysis. In kind it is ADME, cell-based. The settings on record: nci-h1155, 0.1 µM. Summed up: as §1
Data set [13] is described as follows: Drug metabolism in human NCI-H2122 cells assessed as (R)-4-(amino(phenyl)methyl)-N-(6-hydroxybenzo[d]thiazol-2-yl)-benzamide formation at 100 nM by in presence of CYP4F inhibitor HET0016 LC-MS/MS analysis. It is filed as ADME, cell-based. The settings on record: nci-h2122, 0.1 µM. Summed up:
as §1

Data set [14] concerns NCI-H2122. Put plainly: Antitumor activity against human NCI-H2122 cells xenografted in nod-SCID mouse fed normal chow diet at 20 mg/kg, ip QD for 3 weeks. In kind it is functional, organism-based. Summed up: (§2)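 Female NOD-SCID mice, 6–8 weeks, on control diet (4.1% soybean-oil fat) or fat-free diet (0.1% fat). Three days later, 5 × 10⁶ H2122 cells injected subcutaneously into the left flank. At ~100 mm³, randomized to groups of six. Dosing 10 mg/kg BID, 20 mg/kg QD, or vehicle BID (10% DMSO, 10% Kolliphor EL, 80% 50 mM lactic acid pH 3.6) for three weeks. Caliper measurements twice weekly; volume = length × width² × π/6.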

Data set [15] concerns NCI-H2122. Put plainly: Antitumor activity against human NCI-H2122 cells xenografted in nod-SCID mouse fed normal chow diet at 10 mg/kg, ip BID for 3 weeks. In kind it is functional, organism-based. Summed up:
as §2
In general terms: A xenograft is tissue or cells of one species grown in another, often human tumour cells in immunodeficient mice.

The test system of data set [16] is NCI-H2122. Put plainly: Antitumor activity against human NCI-H2122 cells xenografted in nod-SCID mouse fed fat-free diet at 20 mg/kg, ip QD for 3 weeks. In kind it is functional, organism-based. The method, boiled down:
as §2

Data set [17] deals with NCI-H2122. Put plainly: Antitumor activity against human NCI-H2122 cells xenografted in nod-SCID mouse fed fat-free diet at 10 mg/kg, ip BID for 3 weeks. In kind it is functional, organism-based. The method, boiled down:
as §2

A short description of data set [18]: Drug level in plasma of normal chow diet fed nod-SCID mouse xenografted with NCI-H2122 cells at 20 mg/kg, ip QD for 3 weeks and measured 3 hrs after final dose by LC-MS/MS analysis. In kind it is ADME, organism-based. The method, boiled down: (§3)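 Xenografted NOD-SCID mice on control or fat-free diet, dosed for three weeks, euthanized 3 h after the last dose. Plasma and tumor homogenate (3 volumes PBS) mixed with 2 volumes acetonitrile or methanol with 0.15% formic acid and internal standard, then centrifuged. Drug form quantified by LC-MS/MS against spiked blank-matrix standard curves.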

Data set [19] can be described thus: Drug level in tumor of normal chow diet fed nod-SCID mouse xenografted with NCI-H2122 cells at 20 mg/kg, ip QD for 3 weeks and measured 3 hrs after final dose by LC-MS/MS analysis. It is filed as ADME, organism-based, Neoplasm. The following applies: read-out: Drug uptake. The method, boiled down: as §3
A short description of data set [20]: Drug level in plasma of fat-free diet fed nod-SCID mouse xenografted with NCI-H2122 cells at 20 mg/kg, ip QD for 3 weeks and measured 3 hrs after final dose by LC-MS/MS analysis. In kind it is ADME, organism-based. The method, boiled down: as §3
Data set [21] is described as follows: Drug level in tumor of fat-free diet fed nod-SCID mouse xenografted with NCI-H2122 cells at 20 mg/kg, ip QD for 3 weeks and measured 3 hrs after final dose by LC-MS/MS analysis. The following applies: read-out: Drug uptake. It is filed as ADME, organism-based, Neoplasm. The method, boiled down: as §3
Data set [22] can be described thus: Toxicity in normal chow diet fed nod-SCID mouse xenografted with NCI-H2122 cells assessed as effect on behavior at 20 mg/kg, ip QD for 3 weeks. It is filed as organism-based. The settings on record: in vivo, 504 h.
The nature of data set [23]: Toxicity in normal chow diet fed nod-SCID mouse xenografted with NCI-H2122 cells assessed as effect on appearance at 20 mg/kg, ip QD for 3 weeks. In kind it is organism-based. The following applies: in vivo, 504 h.
Data set [24] is described as follows: Toxicity in normal chow diet fed nod-SCID mouse xenografted with NCI-H2122 cells assessed as effect on body weight at 20 mg/kg, ip QD for 3 weeks. The settings on record: in vivo, 504 h. It is filed as organism-based.
Data set [25] is described as follows: Toxicity in fat-free diet fed nod-SCID mouse xenografted with NCI-H2122 cells assessed as effect on behavior at 20 mg/kg, ip QD for 3 weeks. The settings on record: in vivo, 504 h. In kind it is organism-based.
Data set [26] is described as follows: Toxicity in fat-free diet fed nod-SCID mouse xenografted with NCI-H2122 cells assessed as effect on appearance at 20 mg/kg, ip QD for 3 weeks. The settings on record: in vivo, 504 h. In kind it is organism-based.
The nature of data set [27]: Toxicity in fat-free diet fed nod-SCID mouse xenografted with NCI-H2122 cells assessed as effect on body weight at 20 mg/kg, ip QD for 3 weeks. It is filed as organism-based. The following applies: in vivo, 504 h.
A short description of data set [28]: Toxicity in normal chow diet fed nod-SCID mouse xenografted with NCI-H2122 cells assessed as effect on behavior at 10 mg/kg, ip BID for 3 weeks. The following applies: in vivo, 504 h. In kind it is organism-based.
Data set [29] in a line: Toxicity in normal chow diet fed nod-SCID mouse xenografted with NCI-H2122 cells assessed as effect on appearance at 10 mg/kg, ip BID for 3 weeks. It is filed as organism-based. The following applies: in vivo, 504 h.
Data set [30] can be described thus: Toxicity in normal chow diet fed nod-SCID mouse xenografted with NCI-H2122 cells assessed as effect on body weight at 10 mg/kg, ip BID for 3 weeks. It is filed as organism-based. The settings on record: in vivo, 504 h.
The nature of data set [31]: Toxicity in fat-free diet fed nod-SCID mouse xenografted with NCI-H2122 cells assessed as effect on behavior at 10 mg/kg, ip BID for 3 weeks. In kind it is organism-based. The settings on record: in vivo, 504 h.
A short description of data set [32]: Toxicity in fat-free diet fed nod-SCID mouse xenografted with NCI-H2122 cells assessed as effect on appearance at 10 mg/kg, ip BID for 3 weeks. In kind it is organism-based. The following applies: in vivo, 504 h.
Data set [33] is described as follows: Toxicity in fat-free diet fed nod-SCID mouse xenografted with NCI-H2122 cells assessed as effect on body weight at 10 mg/kg, ip BID for 3 weeks. It is filed as organism-based. The settings on record: in vivo, 504 h.
Data set [34] in a line: Toxicity in fat-free diet fed nod-SCID mouse xenografted with NCI-H2122 cells assessed as body weight loss at 10 mg/kg, ip BID for 3 weeks (reference value: <5%). It is filed as organism-based. The settings on record: in vivo, 504 h.
Data set [35] in a line: Toxicity in fat-free diet fed nod-SCID mouse xenografted with NCI-H2122 cells assessed as body weight loss at 20 mg/kg, ip QD for 3 weeks (reference value: <5%). It is filed as organism-based. The settings on record: in vivo, 504 h.
Data set [36] can be described thus: Toxicity in normal chow diet fed nod-SCID mouse xenografted with NCI-H2122 cells assessed as body weight loss at 10 mg/kg, ip BID for 3 weeks (reference value: <5%). It is filed as organism-based. The following applies: in vivo, 504 h.
A short description of data set [37]: Toxicity in normal chow diet fed nod-SCID mouse xenografted with NCI-H2122 cells assessed as body weight loss at 20 mg/kg, ip QD for 3 weeks (reference value: <5%). In kind it is organism-based. The settings on record: in vivo, 504 h.

The term AUC denotes the area under the concentration-time curve, a measure of exposure. Broadly, the Cmax is the highest concentration seen after dosing. The half-life is the time needed for the level to fall by half in the phase considered.

Activity calls are given as the source filed them.

Consider `COc1ccc2nc(NC(=O)c3ccc(C(N)c4ccccc4)cc3)sc2c1` (racemic), for which the figures for the AUC at 504 h in data set [1], in [3] and in [5] were 77 µM·h, 160 µM·h and 3 µM·h, respectively. In addition, the Cmax in [2] is 94 µM; in [4], 61 µM; in [6] it was 1.5 µM. In addition, the concentration at 7 h in data set [7] is 7 µM.

Consider `COc1ccc2nc(NC(=O)c3ccc(C(=O)c4ccccc4)cc3)sc2c1`, for which the Cmax is 90 µM in data set [2], 0.9 µM in data set [4] and 0.3 µM in data set [6]. Also, the AUC at 504 h in [3] is 2.6 µM·h; in data set [5], 0.6 µM·h.

In the case of `COc1ccc2nc(NC(=O)c3ccc(C(O)c4ccccn4)cc3)sc2c1` (racemic), the AUC at 504 h worked out at 70 µM·h in data set [1], 17 µM·h in data set [3] and 9.6 µM·h in data set [5]. The values for the highest concentration (Cmax) in [2], in [4] and in data set [6] were 120 µM, 26 µM and 11 µM, respectively.

Regarding `N[C@H](c1ccccc1)c1ccc(C(=O)Nc2nc3ccccc3s2)cc1`, the Drug metabolism entry in [8] is “Metabolite_Detected”.

Regarding `COc1ccc2nc(NC(=O)c3ccc([C@H](N)c4ccccc4)cc3)sc2c1`, the figures for the half-life at 0.1 µM in [9], in [10] and in data set [11] were 19 h, greater than 48 h and greater than 48 h, respectively. Also, the Drug metabolism entry in data set [8] is given as “Metabolite_Detected”; in [12], “Metabolite_Notdetected”; in data set [13], “Metabolite_Notdetected”. Moreover, the outcome in the data set with NCI-H2122 [14], in the data set on NCI-H2122 [15], in the data set on NCI-H2122 [16] and in the data set on NCI-H2122 [17] was Active. The concentration at 3 h in data set [18], in data set [19], in [20] and in data set [21] was greater than 5 µM throughout. In addition, the Activity entry in [22], in data set [23], in data set [24], in data set [25], in data set [26] and in [27] was “Non-Toxic” throughout. Besides, the Activity result in data set [28], in [29], in data set [30], in data set [31], in data set [32] and in [33] was “Non-Toxic” throughout. Further, the Activity in data set [34] was 17%; in [35] it was 7%; in data set [36] it was 13%; in [37] it was 5%. In data set [5], the AUC at 504 h was found to be 1.6 µM·h. Besides, the peak level in [6] (Cmax) was 0.9 µM.

Values taken from ChEMBL document CHEMBL4622978, “Tumor-Activated Benzothiazole Inhibitors of Stearoyl-CoA Desaturase” (J Med Chem, 2020).
